Measured values gathered from unrelated publications.
Protocols differ between the studies behind these lines.
Target: Megakaryocyte-associated tyrosine-protein kinase (MATK, Homo sapiens, UniProt P42679)
Sequence (P42679 1-507, as in one of the studies): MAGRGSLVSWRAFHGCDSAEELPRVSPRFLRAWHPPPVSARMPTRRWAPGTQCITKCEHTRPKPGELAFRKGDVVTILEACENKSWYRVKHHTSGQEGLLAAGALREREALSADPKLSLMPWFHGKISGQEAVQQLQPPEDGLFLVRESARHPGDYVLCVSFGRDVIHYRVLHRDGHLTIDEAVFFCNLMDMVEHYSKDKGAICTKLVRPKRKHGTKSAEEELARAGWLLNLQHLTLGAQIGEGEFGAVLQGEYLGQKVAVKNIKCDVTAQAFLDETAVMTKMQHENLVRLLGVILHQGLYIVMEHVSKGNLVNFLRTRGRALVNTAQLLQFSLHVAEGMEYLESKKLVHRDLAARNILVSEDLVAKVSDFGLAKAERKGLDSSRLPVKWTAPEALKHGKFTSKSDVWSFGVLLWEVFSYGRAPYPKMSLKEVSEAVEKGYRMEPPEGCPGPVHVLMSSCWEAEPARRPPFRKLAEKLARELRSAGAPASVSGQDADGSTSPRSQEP

Compound | assay | setting | endpoint | result
c1nc2c(Nc3ccc4c(c3)OCCO4)nc(Nc3ccc4c(c3)OCCO4)nc2[nH]1 | enzyme activity, inhibitor | 10 µM | activity vs control | 49%
Cc1sc(C(=O)NC2COC2)cc1-n1cc(NC(=O)Nc2c(F)cccc2Cl)cn1 | enzyme activity, inhibitor | 10 µM | remaining activity | 97.8%
CC(C)(C)c1nc(-c2cccc(NS(=O)(=O)c3c(F)cccc3F)c2F)c(-c2ccnc(N)n2)s1 | enzyme activity, inhibitor, radiometric | 1 µM | remaining activity | 90%
CCCS(=O)(=O)Nc1ccc(F)c(C(=O)c2c[nH]c3ncc(-c4ccc(Cl)cc4)cc23)c1F | enzyme activity, inhibitor | 1 µM | inhibition | < 20%
O=c1nc(-c2ccccn2)sc2ccccc12 | binding, competition with immobilised ligand | 1 µM | remaining binding | 100%
O=C(Nc1cnn(-c2csc(C(=O)NC3COC3)c2)c1)Nc1ccccc1Cl | enzyme activity, inhibitor | 5 µM | remaining activity | 99.7%
COc1cc2ncnc(Nc3ccc(Oc4ccccc4)c(C)c3C)c2cc1OC | enzyme activity, inhibitor | 1 µM | inhibition | -2%
O=C1NC(=O)c2cc(Nc3ccc(F)cc3)c(Nc3ccc(F)cc3)cc21 | cell-free assay | 0.5 µM | remaining signal | 93.5%
CN(C(=O)c1ccccc1)c1cc(N(C)c2ccc3c(c2)CCc2ccc(C(=O)NCCN4CCOCC4)cc2C3=O)ccc1F | cell-free assay, competition with immobilised ligand | 1 µM | remaining binding | 84%
CC(C)(O)[C@H]1CC[C@H](Nc2ccc3ncc(-c4cccc(C(F)(F)F)c4)n3n2)CC1 | enzyme activity, inhibitor | 1 µM | remaining activity | 102%
O=C(O)[C@@H]1[C@@H](Cn2nnc3ccccc3c2=O)CC[C@H]1C(=O)c1ccc(OCCC2CCOCC2)cc1 | cell-free assay, competition with immobilised ligand | 1 µM | remaining binding | 95%
O=C1Nc2ccc(Cl)cc2C1=Cc1cc(Cl)c(O)c(Cl)c1 | cell-free assay | 0.5 µM | remaining signal | 82.2%
